The source made the active and inactive calls. No cut-off for these calls is given here.
Tests used:
U-937 = test: Antiproliferative activity against human U937 cells after 24 hrs by MTT assay; assay type: functional; settings: U-937, 24 h
Procedure, shortened: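 U937 cells kept in RPMI 1640 with 10% FBS, 1% penicillin/streptomycin and 25 mM HEPES (37 °C, 5% CO₂). Seeded at 5×10³ cells/well and held 24 h before exposure to 12 concentrations in 3-fold serial dilution. MTT reduction read at 570 nm. IC50 obtained by curve fitting.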

[1] = Antiproliferative activity against human A375P cells after 24 hrs by MTT assay; assay type: functional
Procedure, shortened: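 A375P cells grown in DMEM with 10% FBS and 1% penicillin/streptomycin at 37 °C, 5% CO₂. Harvested with trypsin-EDTA, seeded at 5×10³ cells/well and incubated 24 h before dosing with a 12-point, 3-fold serial dilution. Viability by MTT reduction, absorbance at 590 nm. IC50 derived by curve fitting.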

[2] = molecular target: T1, Macrophage colony-stimulating factor 1 receptor (Homo sapiens, UniProt P07333); test: Inhibition of human FMS using myelin basic protein as substrate after 40 mins in presence of [gamma-33P]-ATP by liquid scintillation counting method
T1 sequence (P07333 whole entry): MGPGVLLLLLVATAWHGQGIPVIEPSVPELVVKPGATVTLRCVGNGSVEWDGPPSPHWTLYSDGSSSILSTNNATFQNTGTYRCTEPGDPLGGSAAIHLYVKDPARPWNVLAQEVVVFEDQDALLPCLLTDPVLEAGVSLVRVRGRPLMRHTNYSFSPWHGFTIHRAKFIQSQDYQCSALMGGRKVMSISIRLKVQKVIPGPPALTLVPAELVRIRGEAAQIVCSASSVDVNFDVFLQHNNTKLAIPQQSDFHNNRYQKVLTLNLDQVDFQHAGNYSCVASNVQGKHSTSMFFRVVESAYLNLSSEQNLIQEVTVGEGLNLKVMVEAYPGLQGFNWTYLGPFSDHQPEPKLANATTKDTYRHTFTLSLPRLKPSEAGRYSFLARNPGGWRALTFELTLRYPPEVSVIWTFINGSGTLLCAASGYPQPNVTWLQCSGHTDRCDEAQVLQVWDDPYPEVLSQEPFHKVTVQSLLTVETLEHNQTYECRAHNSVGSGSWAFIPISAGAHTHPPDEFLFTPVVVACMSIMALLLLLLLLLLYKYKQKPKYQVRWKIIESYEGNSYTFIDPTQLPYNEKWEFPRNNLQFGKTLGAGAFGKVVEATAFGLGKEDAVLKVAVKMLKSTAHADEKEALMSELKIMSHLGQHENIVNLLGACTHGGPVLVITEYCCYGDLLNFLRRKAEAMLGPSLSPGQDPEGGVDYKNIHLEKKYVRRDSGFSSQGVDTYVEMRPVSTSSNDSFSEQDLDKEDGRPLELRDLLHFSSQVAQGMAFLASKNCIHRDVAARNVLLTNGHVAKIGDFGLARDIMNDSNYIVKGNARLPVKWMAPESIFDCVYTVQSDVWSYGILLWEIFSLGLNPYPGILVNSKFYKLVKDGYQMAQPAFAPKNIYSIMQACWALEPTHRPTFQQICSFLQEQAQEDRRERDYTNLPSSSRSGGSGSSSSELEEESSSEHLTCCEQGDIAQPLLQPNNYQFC
Procedure, shortened: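 Radiometric filter-binding assay with human FMS (5–10 mU) in 25 mM Tris pH 7.5, 0.02 mM EGTA, 0.66 mg/mL myelin basic protein and 10 mM magnesium acetate, with [γ-33P]ATP (approx. 500 cpm/pmol). Started with Mg-ATP mix and run 40 min at room temperature. Stopped with 3% phosphoric acid, spotted on P30 filtermat, washed in 75 mM phosphoric acid then methanol, scintillation counted.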

[3] = molecular target: T1, Macrophage colony-stimulating factor 1 receptor; test: Inhibition of human FMS using myelin basic protein as substrate at 10 uM after 40 mins in presence of [gamma-33P]-ATP by liquid scintillation counting method
[4] = molecular target: T2, Receptor-type tyrosine-protein kinase FLT3 (Homo sapiens, UniProt P36888); test: Inhibition of FLT3 (unknown origin) after 40 mins in presence of [gamma-33P]-ATP by liquid scintillation counting method
T2 sequence (P36888 whole entry): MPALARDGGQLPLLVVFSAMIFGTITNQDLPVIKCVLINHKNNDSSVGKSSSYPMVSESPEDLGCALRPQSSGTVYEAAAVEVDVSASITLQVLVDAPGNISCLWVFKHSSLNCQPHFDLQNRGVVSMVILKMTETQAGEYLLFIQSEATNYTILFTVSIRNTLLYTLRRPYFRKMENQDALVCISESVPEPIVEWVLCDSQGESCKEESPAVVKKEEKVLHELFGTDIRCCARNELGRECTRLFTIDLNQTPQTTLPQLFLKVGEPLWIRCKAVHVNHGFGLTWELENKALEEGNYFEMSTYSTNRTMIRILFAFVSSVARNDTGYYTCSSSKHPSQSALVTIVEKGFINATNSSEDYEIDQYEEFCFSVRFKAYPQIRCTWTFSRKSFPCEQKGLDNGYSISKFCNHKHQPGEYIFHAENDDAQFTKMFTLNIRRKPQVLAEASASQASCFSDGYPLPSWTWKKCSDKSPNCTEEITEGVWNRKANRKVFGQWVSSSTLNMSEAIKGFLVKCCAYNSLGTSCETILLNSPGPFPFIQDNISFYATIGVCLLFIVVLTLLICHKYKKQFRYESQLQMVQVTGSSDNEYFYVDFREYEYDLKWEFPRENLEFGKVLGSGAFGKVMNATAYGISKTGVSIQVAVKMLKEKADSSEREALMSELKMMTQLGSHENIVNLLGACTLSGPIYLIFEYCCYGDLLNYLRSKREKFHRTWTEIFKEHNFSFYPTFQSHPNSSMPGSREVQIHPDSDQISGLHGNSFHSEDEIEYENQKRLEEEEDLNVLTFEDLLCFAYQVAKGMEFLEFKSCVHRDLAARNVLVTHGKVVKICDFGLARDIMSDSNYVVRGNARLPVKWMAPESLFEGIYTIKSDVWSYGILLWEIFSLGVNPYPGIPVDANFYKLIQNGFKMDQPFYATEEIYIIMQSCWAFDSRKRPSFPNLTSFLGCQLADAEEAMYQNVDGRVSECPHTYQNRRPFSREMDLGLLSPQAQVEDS

[5] = molecular target: Receptor-type tyrosine-protein kinase FLT3 (Homo sapiens) (UniProt P36888); test: Inhibition of human FLT3 using EAIYAAPFAKKK peptide as substrate at 10 uM after 40 mins in presence of [gamma-33P]-ATP by liquid scintillation counting method
[6] = molecular target: T3, Proto-oncogene tyrosine-protein kinase receptor Ret (Homo sapiens, UniProt P07949); test: Inhibition of human RET using KKKVSRSGLYRSPSMPENLNRPR as substrate at 10 uM after 40 mins in presence of [gamma-33P]-ATP by liquid scintillation counting method
T3 sequence (P07949 whole entry): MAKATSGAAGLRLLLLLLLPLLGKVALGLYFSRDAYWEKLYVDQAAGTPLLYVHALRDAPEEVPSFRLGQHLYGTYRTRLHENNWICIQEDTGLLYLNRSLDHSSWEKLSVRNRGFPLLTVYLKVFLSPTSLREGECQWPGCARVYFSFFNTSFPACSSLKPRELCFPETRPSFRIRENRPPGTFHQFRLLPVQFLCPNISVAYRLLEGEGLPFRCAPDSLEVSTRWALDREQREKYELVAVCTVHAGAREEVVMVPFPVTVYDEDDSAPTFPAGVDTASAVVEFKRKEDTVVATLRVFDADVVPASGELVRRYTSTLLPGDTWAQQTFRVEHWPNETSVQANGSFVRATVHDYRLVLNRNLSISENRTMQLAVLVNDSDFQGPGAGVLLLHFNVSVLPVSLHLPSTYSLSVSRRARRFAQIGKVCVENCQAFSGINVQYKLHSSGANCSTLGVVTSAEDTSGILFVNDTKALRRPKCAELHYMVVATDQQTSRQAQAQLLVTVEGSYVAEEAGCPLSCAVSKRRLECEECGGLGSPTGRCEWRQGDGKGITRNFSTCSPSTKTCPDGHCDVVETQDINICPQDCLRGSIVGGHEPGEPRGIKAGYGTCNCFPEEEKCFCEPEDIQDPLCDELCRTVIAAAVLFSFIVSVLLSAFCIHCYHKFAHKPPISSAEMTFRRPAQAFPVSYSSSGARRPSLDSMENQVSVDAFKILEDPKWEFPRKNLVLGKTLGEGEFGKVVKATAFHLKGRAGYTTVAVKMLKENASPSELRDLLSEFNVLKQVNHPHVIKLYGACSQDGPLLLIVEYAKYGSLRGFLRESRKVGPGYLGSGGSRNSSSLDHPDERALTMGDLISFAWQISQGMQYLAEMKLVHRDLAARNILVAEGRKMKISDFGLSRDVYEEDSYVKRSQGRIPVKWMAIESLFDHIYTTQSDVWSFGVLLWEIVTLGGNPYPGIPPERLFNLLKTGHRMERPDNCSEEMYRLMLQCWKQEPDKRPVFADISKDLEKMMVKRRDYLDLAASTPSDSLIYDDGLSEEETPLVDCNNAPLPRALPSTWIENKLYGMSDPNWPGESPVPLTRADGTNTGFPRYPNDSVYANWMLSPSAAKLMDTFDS

[7] = molecular target: T4, Platelet-derived growth factor receptor beta (Homo sapiens, UniProt P09619); test: Inhibition of PDGFRb (unknown origin) after 40 mins in presence of [gamma-33P]-ATP by liquid scintillation counting method
T4 sequence (P09619 whole entry): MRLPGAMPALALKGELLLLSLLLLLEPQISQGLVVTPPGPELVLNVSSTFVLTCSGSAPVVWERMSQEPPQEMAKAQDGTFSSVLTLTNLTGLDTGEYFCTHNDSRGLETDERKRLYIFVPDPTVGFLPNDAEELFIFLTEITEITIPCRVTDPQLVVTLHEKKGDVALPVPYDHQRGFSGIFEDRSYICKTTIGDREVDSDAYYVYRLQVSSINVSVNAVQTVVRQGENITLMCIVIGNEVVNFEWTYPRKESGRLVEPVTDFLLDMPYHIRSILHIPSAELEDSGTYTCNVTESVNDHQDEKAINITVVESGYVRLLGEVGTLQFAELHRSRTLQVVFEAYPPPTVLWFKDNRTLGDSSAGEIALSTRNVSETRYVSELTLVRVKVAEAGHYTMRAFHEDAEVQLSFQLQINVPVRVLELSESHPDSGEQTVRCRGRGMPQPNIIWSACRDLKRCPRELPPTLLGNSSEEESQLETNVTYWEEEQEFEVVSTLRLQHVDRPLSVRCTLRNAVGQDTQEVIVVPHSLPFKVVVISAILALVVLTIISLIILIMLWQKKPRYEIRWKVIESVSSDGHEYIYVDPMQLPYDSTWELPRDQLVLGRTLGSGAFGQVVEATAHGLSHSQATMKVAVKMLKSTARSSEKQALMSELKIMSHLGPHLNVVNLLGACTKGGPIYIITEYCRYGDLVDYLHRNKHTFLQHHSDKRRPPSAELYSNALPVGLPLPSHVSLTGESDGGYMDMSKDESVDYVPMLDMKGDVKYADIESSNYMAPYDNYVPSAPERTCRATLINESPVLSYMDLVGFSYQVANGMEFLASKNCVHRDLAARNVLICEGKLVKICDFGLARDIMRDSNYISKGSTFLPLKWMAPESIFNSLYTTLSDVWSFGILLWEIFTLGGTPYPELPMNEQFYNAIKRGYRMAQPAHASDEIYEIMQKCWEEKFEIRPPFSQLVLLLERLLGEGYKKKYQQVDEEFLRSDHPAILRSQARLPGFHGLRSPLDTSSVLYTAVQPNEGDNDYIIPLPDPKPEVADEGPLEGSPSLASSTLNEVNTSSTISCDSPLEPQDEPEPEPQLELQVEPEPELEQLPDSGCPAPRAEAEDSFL

[8] = molecular target: T4, Platelet-derived growth factor receptor beta; test: Inhibition of human PDGFRb using poly[Glu:Tyr] (4:1) as substrate at 10 uM after 40 mins in presence of [gamma-33P]-ATP by liquid scintillation counting method
[9] = molecular target: T3, Proto-oncogene tyrosine-protein kinase receptor Ret; test: Inhibition of RET (unknown origin) after 40 mins in presence of [gamma-33P]-ATP by liquid scintillation counting method
[10] = molecular target: Vascular endothelial growth factor receptor 3 (Homo sapiens) (UniProt P35916); test: Inhibition of human FLT4 using poly[Glu:Tyr] (4:1) as substrate at 10 uM after 40 mins in presence of [gamma-33P]-ATP by liquid scintillation counting method
Chain of Vascular endothelial growth factor receptor 3 (Homo sapiens) (P35916 whole entry): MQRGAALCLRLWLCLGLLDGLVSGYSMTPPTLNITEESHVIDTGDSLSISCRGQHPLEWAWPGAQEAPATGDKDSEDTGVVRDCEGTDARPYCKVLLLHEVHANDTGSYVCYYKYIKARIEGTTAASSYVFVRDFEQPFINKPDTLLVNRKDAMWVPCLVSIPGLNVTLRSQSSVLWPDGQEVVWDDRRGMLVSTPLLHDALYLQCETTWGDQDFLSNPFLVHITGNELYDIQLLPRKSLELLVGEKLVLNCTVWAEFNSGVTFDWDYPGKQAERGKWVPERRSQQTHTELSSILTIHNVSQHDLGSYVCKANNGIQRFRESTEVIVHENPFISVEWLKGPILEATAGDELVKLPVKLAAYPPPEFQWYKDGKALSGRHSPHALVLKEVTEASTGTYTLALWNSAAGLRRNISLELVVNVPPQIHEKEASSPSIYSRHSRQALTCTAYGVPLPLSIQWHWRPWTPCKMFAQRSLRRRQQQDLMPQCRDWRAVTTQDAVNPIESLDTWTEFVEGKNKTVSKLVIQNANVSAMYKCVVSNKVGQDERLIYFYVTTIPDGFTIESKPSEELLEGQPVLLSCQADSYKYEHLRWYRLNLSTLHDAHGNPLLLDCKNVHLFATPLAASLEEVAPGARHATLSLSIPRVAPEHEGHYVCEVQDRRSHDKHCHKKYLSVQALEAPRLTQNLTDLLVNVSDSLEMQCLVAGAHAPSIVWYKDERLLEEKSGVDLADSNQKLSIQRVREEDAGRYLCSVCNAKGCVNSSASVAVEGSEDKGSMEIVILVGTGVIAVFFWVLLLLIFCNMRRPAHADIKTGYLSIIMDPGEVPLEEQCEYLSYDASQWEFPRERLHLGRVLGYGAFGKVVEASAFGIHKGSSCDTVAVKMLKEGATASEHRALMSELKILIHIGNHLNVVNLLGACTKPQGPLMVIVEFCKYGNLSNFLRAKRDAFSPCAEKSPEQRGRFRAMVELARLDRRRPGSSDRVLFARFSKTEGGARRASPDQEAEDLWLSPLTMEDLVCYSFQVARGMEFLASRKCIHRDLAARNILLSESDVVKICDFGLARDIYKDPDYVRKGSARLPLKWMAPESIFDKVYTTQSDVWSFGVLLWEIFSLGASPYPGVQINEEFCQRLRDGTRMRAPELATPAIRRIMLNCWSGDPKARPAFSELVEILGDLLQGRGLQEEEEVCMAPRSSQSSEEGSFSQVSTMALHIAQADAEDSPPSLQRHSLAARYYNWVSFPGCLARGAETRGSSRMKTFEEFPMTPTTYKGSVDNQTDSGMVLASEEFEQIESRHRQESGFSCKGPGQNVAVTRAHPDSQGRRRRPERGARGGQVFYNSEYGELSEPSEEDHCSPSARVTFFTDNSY

Row | SMILES | GI50 (U-937) [µM] | GI50 [1] [µM] | also measured
1 | CCN1CCN(Cc2ccc(NC(=O)Nc3cccc(C4=Nc5cscc5NC(=O)C4)c3)cc2C(F)(F)F)CC1 | 2.75 | 1.82 | –
2 | O=C1CC(c2cccc(NC(=O)c3cnn(-c4ccccc4)c3C(F)(F)F)c2)=Nc2cscc2N1 | 9.64 | – | –
3 | O=C1CC(c2ccc(NC(=O)Nc3ccc(Cl)c(Cl)c3)cc2)=Nc2cscc2N1 | – | 2.06 | –
4 | O=C1CC(c2cccc(NC(=O)Nc3ccc(Cl)c(C(F)(F)F)c3)c2)=Nc2cscc2N1 | 14.3 | 8.25 | –
5 | O=C(Cc1ccc(-c2ccccc2)cc1)Nc1ccc(C2=Nc3cscc3NC(=O)C2)cc1 | – | 8.7 | –
6 | O=C1CC(c2cccc(NC(=O)c3cc(N4CCOCC4)cc(C(F)(F)F)c3)c2)=Nc2cscc2N1 | – | 1.98 | –
7 | O=C1CC(c2ccc(NC(=O)Nc3ccc(Cl)cc3)cc2)=Nc2cscc2N1 | 0.964 | 3.12 | –
8 | CCN1CCN(Cc2ccc(NC(=O)Nc3ccc(C4=Nc5cscc5NC(=O)C4)cc3)cc2C(F)(F)F)CC1 | – | 0.32 | IC50 [2]: 0.00373 µM; inhibition [3]: Active; IC50 [4]: 0.0279 µM; inhibition [5]: Active; inhibition [6]: Active; IC50 [7]: 0.0634 µM; inhibition [8]: Active; IC50 [9]: 0.0716 µM; inhibition [10]: Active
9 | CN1CCN(c2cc(C(=O)Nc3cccc(C4=Nc5cscc5NC(=O)C4)c3)cc(C(F)(F)F)c2)CC1 | – | 3.04 | –
10 | O=C(Cc1c[nH]c2ccccc12)Nc1cccc(C2=Nc3cscc3NC(=O)C2)c1 | > 30 | > 30 | –
11 | O=C1CC(c2ccc(NC(=O)Nc3ccc(Cl)c(C(F)(F)F)c3)cc2)=Nc2cscc2N1 | 4.08 | 1.7 | –
12 | O=C1CC(c2cccc(NC(=O)c3ccc(Cl)c(C(F)(F)F)c3)c2)=Nc2cscc2N1 | – | 4.99 | –
13 | CNC(=O)c1cc(Oc2ccc(NC(=O)Nc3ccc(Cl)c(C(F)(F)F)c3)cc2)ccn1 [SORAFENIB] | 2.34 | 3.4 | –
14 | O=C1CC(c2ccc(NC(=O)c3ccc(Cl)c(C(F)(F)F)c3)cc2)=Nc2cscc2N1 | – | 7.85 | –
15 | CN1CCN(c2cc(C(=O)Nc3ccc(C4=Nc5cscc5NC(=O)C4)cc3)cc(C(F)(F)F)c2)CC1 | > 30 | > 30 | –
16 | O=C1CC(c2cccc(NC(=O)c3ccccc3-c3ccccc3)c2)=Nc2cscc2N1 | 1.03 | 3.25 | –
17 | CC(=O)N1CCC(C(=O)Nc2ccc(C3=Nc4cscc4NC(=O)C3)cc2)CC1 | – | > 30 | –
18 | O=C1CC(c2cccc(NC(=O)Nc3ccc(Cl)cc3)c2)=Nc2cscc2N1 | 4.55 | 5.04 | –
19 | O=C1CC(c2cccc(NC(=O)Nc3ccc(Cl)c(Cl)c3)c2)=Nc2cscc2N1 | 3.2 | 11 | –
20 | O=C1CC(c2ccc(NC(=O)c3cc(N4CCOCC4)cc(C(F)(F)F)c3)cc2)=Nc2cscc2N1 | – | 3.45 | –
21 | O=C(Cc1c[nH]c2ccccc12)Nc1ccc(C2=Nc3cscc3NC(=O)C2)cc1 | > 30 | > 30 | –
22 | Cc1c(C)c2c(c(C)c1O)CC[C@](C)(C(=O)Nc1cccc(C3=Nc4cscc4NC(=O)C3)c1)O2 | – | > 30 | –
23 | O=C1CC(c2cccc(NC(=O)c3cnc4ccccc4c3)c2)=Nc2cscc2N1 | – | 6.87 | –
24 | O=C1CC(c2ccc(NC(=O)c3cnn(-c4ccccc4)c3C(F)(F)F)cc2)=Nc2cscc2N1 | – | 6.85 | –
25 | O=C1CC(c2ccc(NC(=O)c3ccccc3-c3ccccc3)cc2)=Nc2cscc2N1 | 3.77 | > 30 | –

From ChEMBL document CHEMBL4219080, “Discovery of novel 4-aryl-thieno[1,4]diazepin-2-one derivatives targeting multiple protein kinases as anticancer agents” (Bioorg Med Chem, 2018)
